This is an account of results in ChEMBL document CHEMBL1156160, “The introduction of P4 substituted 1-methylcyclohexyl groups into Boceprevir: a change in direction in the search for a second generation HCV NS3 protease inhibitor” (Bioorg Med Chem Lett, 2010).

The nature of data set [1]: Inhibition of HCV NS4A tagged recombinant single chain NS3 protease after 15 mins. The arrangement: species or system Hepacivirus hominis.
A short description of data set [2]: AUC in monkey at 3 mg/kg, po. The settings on record: rhesus monkey, plasma. Type of data set: ADME, organism-based, Macaca mulatta. The arrangement: dose 3 mg/kg, route oral.
Data set [3] can be described thus: Bioavailability in dog. Format: ADME, organism-based, Canis lupus familiaris. The conditions noted are these: in vivo.
In the next data set the test system is Hepatitis C virus. As to the kind of experiment: Antiviral activity against HCV in human hepatoma cells assessed as inhibition of RNA replication by replicon assay. Format: functional, Hepacivirus hominis. In general terms: In antiviral work, replicon cells carry a viral genome segment that copies itself.
Data set [4] can be described thus: Selectivity for HCV NS3 protease over human neutrophil elastase. An outline of the steps: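 Ratio of inhibitory activity against human neutrophil elastase to that against HCV protease (HNE/HCV), taken as selectivity. HCV activity was from a continuous protease assay using NS4A-tethered single-chain NS3 serine protease, giving Ki* as the equilibrium constant for reversible covalent binding of the electrophilic ketone to the active-site serine. Compounds were tested as P1-epimer diastereomer mixtures.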

By Ki is commonly meant the dissociation constant of the complex between target and ligand, obtained from inhibition or displacement. As usually defined, the AUC is the area under the concentration-time curve, a measure of exposure. The bioavailability is dose-corrected exposure relative to a reference, in per cent. The EC90 is the concentration at which the effect reaches the 90% level. Take `CC(C)(C)NC(=O)N[C@H](C(=O)N1C[C@H]2[C@@H]([C@H]1C(=O)NC(CC1CCC1)C(=O)C(N)=O)C2(C)C)C(C)(C)C` (some centres not stated) [BOCEPREVIR]: in data set [1], the Ki worked out at 14 nM. In data set [2], this molecule showed an AUC of 0.12 µM·h. The bioavailability in data set [3] is 34%. In the data set on Hepatitis C virus, the EC90 is 350 nM. Moreover, the Ratio in data set [4] was found to be 2200.

Take `CC(C)(C)[C@H](NC(=O)NC1(CS(C)(=O)=O)CCCCC1)C(=O)N1C[C@H]2[C@@H]([C@H]1C(=O)NC(CC1CCC1)C(=O)C(N)=O)C2(C)C` (some centres not stated): the Ki in data set [1] is 4 nM. The EC90 in the data set on Hepatitis C virus came to 500 nM. Also, the Ratio in data set [4] was determined as 2400.

`CC(C)(C)[C@H](NC(=O)NC1(Cc2cccnc2)CCCCC1)C(=O)N1C[C@H]2[C@@H]([C@H]1C(=O)NC(CC1CC1)C(=O)C(N)=O)C2(C)C` (some centres not stated): the Ki in data set [1] was determined as 25 nM. The EC90 in the data set on Hepatitis C virus came to 400 nM. In data set [4], the Ratio came out at 200.

On to `CC(C)(C)[C@H](NC(=O)NC1(C(O)c2ccccc2)CCCCC1)C(=O)N1C[C@H]2[C@@H]([C@H]1C(=O)NC(CC1CC1)C(=O)C(N)=O)C2(C)C` (some centres not stated), for which the Ki in data set [1] worked out at 11 nM. Moreover, the EC90 with Hepatitis C virus came to 400 nM. In data set [4], the Ratio was found to be 1170.

For `CC(C)(C)[C@H](NC(=O)NC1(CS(=O)(=O)Cc2ccco2)CCCCC1)C(=O)N1C[C@H]2[C@@H]([C@H]1C(=O)NC(CC1CC1)C(=O)C(N)=O)C2(C)C` (some centres not stated), the Ki in data set [1] worked out at 4 nM. The EC90 in the data set with Hepatitis C virus turned out to be 500 nM. Moreover, the Ratio in data set [4] is 200.
